# Source: PubChem BioAssay
# E-sel inducer: E-selectin induction in HUVECs, primary screen, imaging, HUVEC, immunofluorescence imaging, single point | P16581 | normalized: neutral wells 0, TNF-alpha wells 100 | activation, % at 7.58 µM | 260,000 tested, 0.37% active;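 active means mean E-selectin-positive cell signal at least 10% of the positive control, reached in at least 60% of replicates, without over 20% cell loss; inconclusive means no rule given, readout overlaps actives, possibly toxicity-flagged; inactive means the rest, including those meeting only one limit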
#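 material = human umbilical vein endothelial cells (HUVEC), E-selectin induction | quantity = 3,000 cells/well | medium = EGM-2 growth medium on 0.1% gelatin-coated wells | technique = immunofluorescence imaging | read-out basis = % PE-positive cells | control set = TNF-alpha positive control, DMSO neutral control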
# DENV2 CPE rescue: inhibitors of DENV2 cytopathic effect, primary screen, cell-based, plate reader, single concentration. AID 651640, 2012. CPE inhibition, % at 9.99 µM. 350,000 tested, 1.7% active. DENV2-infected cells, cytopathic effect rescue; in the data active means CPE inhibition above about 20%, passing the limit was not always enough; inconclusive means no clear call, values can overlap the other calls; tested in BHK-21 cells
# SIRT5 inh: SIRT5 desuccinylase inhibitors, primary screen, biochemical, fluorescence imaging, single point, set 5 | NAD-dependent protein deacylase sirtuin-5, mitochondrial (Homo sapiens), Q9NXA8 | inhibition, % at 15 µM | 330,000 tested, 1.1% active | Purified SirT5, succinyl-peptide AMC, trypsin-coupled fluorescence; in the data active means inhibition above about 15%; inconclusive means no clear call, values can overlap the other calls
# Target sequence (Q9NXA8 whole entry, looked up): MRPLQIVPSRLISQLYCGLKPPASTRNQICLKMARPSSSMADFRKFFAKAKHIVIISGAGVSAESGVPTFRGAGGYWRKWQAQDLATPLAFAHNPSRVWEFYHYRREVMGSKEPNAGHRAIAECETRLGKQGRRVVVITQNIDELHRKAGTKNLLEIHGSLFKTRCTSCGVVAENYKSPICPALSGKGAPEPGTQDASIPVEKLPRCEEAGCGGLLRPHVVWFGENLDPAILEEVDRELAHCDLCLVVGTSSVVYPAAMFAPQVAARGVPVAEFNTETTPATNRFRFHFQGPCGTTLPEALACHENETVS
# A number is an active result; - = inactive; ? = inconclusive; . = not tested or not shown. Hits are enriched below; roughly 2.9% of the tested compounds scored in any of these assays.
SMILES,E-sel inducer,DENV2 CPE rescue,SIRT5 inh
C/C=C/c1ccc([C@@H]2[C@@H](CNC(=O)CC3CC3)N(C(C)=O)[C@H]2CO)cc1,-,-,.
O=C(Nc1cccc(F)c1)c1ccco1,-,-,-
CCCNC(=O)[C@H]1[C@H](CO)[C@H]2Cn3c(ccc(-c4ccc(F)cc4)c3=O)[C@H]2N1CC1CC1,-,-,16
CCOc1ccc(NCC(=O)N/N=C/C=C/c2ccccc2)cc1,-,-,-
O=C(c1cc(-c2ccc(O)cc2)on1)N1CCCCCC1,.,-,-
Cc1noc(C)c1NC(=O)Nc1ccc2c(c1)C(=O)N([C@@H](C)CO)C[C@@H](C)[C@H](CN(C)C)OCCCC[C@@H](C)O2,-,-,-
COc1ccc2cc(CCNC(=O)c3ccc4c(c3)OCO4)c(=O)[nH]c2c1,-,-,-
C/C=C/c1ccc([C@H]2[C@@H](CO)N(C(=O)C3CCC3)[C@H]2CNC(=O)NC(C)C)cc1,-,-,.
COc1cccc(Cn2c3ccc(NC(=O)Cc4cc(OC)ccc4OC)cc3c(=O)n2C)c1,-,-,.
CCCCCCCCS(=O)C1CS(=O)(=O)CC1O (centres undefined),-,-,-
C[C@H](CO)N1C[C@H](C)[C@@H](CN(C)Cc2ccc(-c3ccccc3)cc2)Oc2cc(C#C[C@@H](C)O)ccc2S1(=O)=O,-,-,-
CO[C@@H]1CN(C)C(=O)c2cc(NC(=O)c3ccc4c(c3)OCO4)ccc2OC[C@@H](C)N(CC2CC2)C[C@@H]1C,-,77.4,-
C[C@@H]1CN([C@H](C)CO)C(=O)Cc2cc(NC(=O)Cc3cn(C)c4ccccc34)ccc2O[C@@H]1CN(C)C,-,-,26
Cc1ccc(S(=O)(=O)N(C)C[C@@H]2OCCCC[C@H](C)Oc3ccc(NS(C)(=O)=O)cc3C(=O)N([C@@H](C)CO)C[C@@H]2C)cc1,-,-,-
CC1(C(=O)Nc2ccc3c(c2)OCCO3)CN(S(C)(=O)=O)CC(=O)N1CCc1ccccc1 (centres undefined),-,-,-
CC(=O)c1cc(N2CCC(C(=O)O)CC2)ccc1[N+](=O)[O-],.,-,-
COc1ccc(-c2c(C(=O)c3ccccc3)[nH]c(N)c2C(=O)NCCc2c[nH]c3ccccc23)cc1,-,31.2,-
O=C1[C@H](Oc2ccccc2)[C@@H](c2ccncc2)N1c1ccncc1,-,-,-
Clc1ccsc1-c1ccnc(-n2cccc2)n1,.,-,-
NS(=O)(=O)c1ccc(NC(=O)c2ccc(OCC3CCCO3)cc2)cc1 (centres undefined),-,-,-
COc1ccc(C(CNC(=O)c2cccc3cccnc23)N(C)C)cc1 (centres undefined),.,46,-
NC1=NC(=O)/C(=C\c2cccnc2)S1,-,-,-
C=C[C@@H]1c2cccc(C)c2N(S(=O)(=O)c2ccc(C)cc2)[C@H](c2ccccc2)C1(C#N)S(=O)(=O)c1ccccc1 (some centres undefined),-,-,.
CCNC(=O)/C=C/c1ccccc1[N+](=O)[O-],31,-,-
CO[C@H]1CN(C)C(=O)c2ccc(NC(=O)c3ccc(Oc4ccccc4)cc3)cc2OC[C@@H](C)NC[C@H]1C,-,31,-
SMILES,E-sel inducer,DENV2 CPE rescue,SIRT5 inh
C[C@H]1CN([C@@H](C)CO)C(=O)c2cc(NC(=O)Cc3cn(C)c4ccccc34)ccc2O[C@@H]1CN(C)Cc1ccc2c(c1)OCO2,-,-,-
C[C@@H]1CN([C@@H](C)CO)C(=O)c2cc(NC(=O)CCCN(C)C)ccc2O[C@@H]1CN(C)Cc1ccccc1,-,30,-
C/C(N)=C(/C#N)C(=O)CSc1nnc(Cc2ccccc2F)n1N,.,54,-
COc1cc2c(cc1OC)CN(C(=O)CCOc1ccccc1)CC2,.,-,-
O=C(Nc1ccc(Br)cc1F)C1CCN(c2nnc(-n3cccc3)s2)CC1,.,26,.
Cn1c2ccccc2c2cc([N+](=O)[O-])ccc21,-,-,-
CC(Sc1nc2ccccc2[nH]1)C(=O)NC1CCCCC1C (centres undefined),-,-,-
COc1ccc(S(=O)(=O)Nc2ccc3c(c2)C(=O)N([C@@H](C)CO)C[C@H](C)[C@H](CN(C)Cc2ccccc2)O3)cc1,-,-,-
O=C(O)c1cc(-c2ccc(/C=C3\NC(=O)N(c4ccc(Cl)cc4)C3=O)o2)ccc1Cl,.,-,19.9
COc1ccc([C@@H]2CC=C(C(=O)O)[C@H](c3ccccc3)N2S(=O)(=O)c2ccc(C)cc2)cc1OC,-,48.8,-
C[C@H]1CCCCO[C@@H](CN(C)C(=O)Nc2cccc3ccccc23)[C@@H](C)CN([C@@H](C)CO)C(=O)c2cc(NS(=O)(=O)c3cccs3)ccc2O1,-,-,-
C[C@@H]1CN([C@H](C)CO)C(=O)c2cc(NC(=O)c3ccccc3)ccc2O[C@@H](C)CCCCO[C@H]1CN(C)Cc1ccccc1,.,-,.
C=CCNC(=O)COC(=O)c1cc(S(=O)(=O)N2CCCCC2)ccc1Cl,-,-,-
C[C@@H]1CN([C@@H](C)CO)C(=O)c2cc(NC(=O)Nc3ccc(C(F)(F)F)cc3)ccc2O[C@@H](C)CCCCO[C@H]1CN(C)Cc1ccc(Cl)c(Cl)c1,-,24,-
O=C1NC(c2ccccc2)=CC(c2ccccc2)N1 (centres undefined),.,-,-
O=[N+]([O-])c1cc([N+](=O)[O-])c(Oc2cc(Cl)cc(Cl)c2)cc1NN1CCCCC1,-,?,-
Cc1noc(C)c1NC(=O)Nc1ccc2c(c1)C(=O)N([C@@H](C)CO)C[C@@H](C)[C@H](CN(C)C(=O)Nc1c(C)noc1C)OCCCC[C@@H](C)O2,-,30.5,-
O=C(/C=C/c1ccco1)Nc1ccccc1C(=O)O,-,-,-
Cc1noc(C)c1NC(=O)Nc1ccc2c(c1)C(=O)N([C@@H](C)CO)C[C@@H](C)[C@@H](CN(C)C(=O)Nc1ccccc1)OCCCC[C@H](C)O2,-,-,-
COc1ccc([N+](=O)[O-])cc1NC(=O)CCN1CCN(C)CC1,.,-,-
C[C@@H]1CN([C@H](C)CO)C(=O)c2cc(Br)cnc2O[C@H]1CN(C)C(=O)c1ccccc1F,-,-,-
COc1ccc(NS(=O)(=O)c2cccc(C(=O)N3CCCCCCC3)c2)cc1,-,?,-
C[C@H](CO)N1C[C@H](C)[C@@H](CN(C)C(=O)NC2CCCCC2)OCCCC[C@H](C)Oc2ccc(NC(=O)C3CCCCC3)cc2C1=O,-,?,16
Cc1ccccc1CCN(C(=O)c1csnn1)C(C(=O)NC1CCCC1)c1ccco1 (centres undefined),.,-,-
COc1ccc(-c2noc3c2-c2nc(-c4ccccc4C)sc2CC3)cc1,-,-,.
SMILES,E-sel inducer,DENV2 CPE rescue,SIRT5 inh
CC1CCCCN1CCNC(=O)c1ccc2c(c1)N(Cc1cccc(Cl)c1)C(=O)c1ccccc1S2=O (centres undefined),.,-,-
CCNC(=O)C[C@H]1CC[C@H]2[C@@H](COC[C@@H](O)CN2Cc2ccc(Cl)c(Cl)c2)O1,-,105,-
O=C(CCC1CCCN(Cc2cccc3c2OCO3)C1)NCc1ccc(F)c(F)c1 (centres undefined),-,-,38
COc1ccc(S(=O)(=O)Nc2ccc3c(c2)CC(=O)N([C@@H](C)CO)C[C@H](C)[C@H](CN(C)C(=O)Nc2ccc4c(c2)OCO4)O3)cc1,-,-,-
CC1(C)OC(=O)C2=C(C[C@@H](C3CC3)O[C@@H]2C2CC2)O1,-,61,-
CCCc1nnc(-c2ccc(OC)cc2)o1,-,-,-
CCOc1ccccc1C(=O)NCC(=O)NCCSc1ccc(Br)cc1,-,-,-
CC(C)(C)NC(=O)CSc1nc2cccnc2n1C1CCCCC1,.,-,20
CC(C)(C)c1ccc(C2(C)NC(=O)N(CC(=O)NC3CCS(=O)(=O)C3)C2=O)cc1 (centres undefined),-,-,-
